Screening results: PubChem BioAssay, The Scripps Research Institute Molecular Screening Center
PRMT1 inh: PRMT1 (human) inhibition, primary screen; Q99873; recombinant PRMT1, activity-based probe fluorescence polarization; inhibition, % at 2.79 µM; 1.3% of 370,000 active; AID 652257;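 active = inhibition above about 21% made by adding two undisclosed values, limit read from the data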
TCR-CD3 inh: inhibitors of human TCR-CD3 interaction; TAMRA-labeled TCR probe fluorescence, biochemical; inhibition, % at 9.4 µM; 0.37% of 360,000 active; in the data active = inhibition above about 19%;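 also: recombinant mutant TCR 2C K166C tagged with TAMRA read by polarization; 0% = receptor in buffer alone and 100% = receptor with positive control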
mABHD4 FP: inhibitors of mouse ABHD4 | Q8VD66 | purified mABHD4, FP-Rh probe fluorescence polarization | inhibition, % at 8.92 µM | 0.54% of 370,000 active | AID 720543;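 active = inhibition exceeding the mean over every tested compound plus 3 SD, cut at about 30% in these data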;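 also: 0% = plate median of compound wells and 100% = S159A mutant with DMSO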
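Test system: mouse ABHD4 enzyme, wild type. Reagent: FP-Rh fluorescent activity-based probe, added after compound pre-incubation. Timing: pre-incubation 45 min, probe exposure 60 min, at 25 °C. Technique: FP readout, ex 525 nm / em 598 nm. Benchmarks: high control S159A mutant with DMSO, low control median of compound wells.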
SIAE inh: human SIAE inhibition, primary screen; 0.69% of 370,000 active; Q9HAT2; SIAE FP-Rh probe binding, fluorescence polarization; inhibition, % at 9.66 µM; AID 1053197;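 active = inhibition above a cutoff: mean of compounds within the control limits plus 3 SD of those, cut at about 17% in these data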;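 also: 0% = plate median of compound wells and 100% = probe without SIAE protein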
HTRA1 inh: blocks human HTRA1 serine peptidase; 0.5% of 340,000 active; inhibition, % at 5.96 µM; Q92743; recombinant HTRA1, FP-rhodamine activity-based probe, fluorescence polarization; AID 504803; in the data active = inhibition above about 36%;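 also: 0% = enzyme with DMSO and 100% = wells lacking enzyme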
Target sequence (Q92743 whole entry, looked up): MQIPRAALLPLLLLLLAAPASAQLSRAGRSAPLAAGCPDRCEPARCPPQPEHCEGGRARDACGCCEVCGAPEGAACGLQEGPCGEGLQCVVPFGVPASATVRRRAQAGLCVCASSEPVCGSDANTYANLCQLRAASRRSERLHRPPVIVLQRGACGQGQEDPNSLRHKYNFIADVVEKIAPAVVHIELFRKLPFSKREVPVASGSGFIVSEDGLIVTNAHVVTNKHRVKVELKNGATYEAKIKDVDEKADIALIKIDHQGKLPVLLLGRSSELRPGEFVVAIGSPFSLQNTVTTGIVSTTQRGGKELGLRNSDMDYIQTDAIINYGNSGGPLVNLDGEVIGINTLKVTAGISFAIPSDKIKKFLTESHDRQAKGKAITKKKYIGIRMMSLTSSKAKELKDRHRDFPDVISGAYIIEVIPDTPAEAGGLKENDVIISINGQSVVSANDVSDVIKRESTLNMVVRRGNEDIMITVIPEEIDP
SIAE inh conf: confirmation of human SIAE inhibitors; AID 1117263; SIAE FP-Rh activity-based probe, fluorescence polarization; inhibition, % at 9.66 µM; 13% of 2,300 active; shares compounds with SIAE inh;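 active = mean inhibition of the replicates above the hit cutoff set in the primary screen, cut at about 17% in these data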;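 also: 0% = SIAE with DMSO and probe and 100% = probe without SIAE; inhibitors lower polarization as more probe stays unbound to SIAE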
Numbers without * were called inactive. Hits are enriched below; roughly 2.5% of the tested compounds scored in any of these assays.

How did O=C(N/N=C/c1c(O)ccc2ccccc12)c1[nH]ncc1Br do in these assays?
PRMT1 inh: 0; TCR-CD3 inh: 11; mABHD4 FP: 17; SIAE inh: 19*; HTRA1 inh: 33; SIAE inh conf: -5

Results for COc1cccc(Cn2cc(COC(=O)NCCc3c[nH]c4ccccc34)nn2)c1 ?
PRMT1 inh: 1; mABHD4 FP: 4; SIAE inh: 0

Results for COCCn1c(=O)sc2ccccc2c1=O ?
PRMT1 inh: 0; TCR-CD3 inh: 4; mABHD4 FP: 0; SIAE inh: 2; HTRA1 inh: 7

Results for CCCCc1c(-c2ccccc2OC)ncn1Cc1cccc(OC)c1 ?
PRMT1 inh: 5; TCR-CD3 inh: 3; mABHD4 FP: 2; SIAE inh: 20*; SIAE inh conf: -4

What do the screens show for `COCc1nnc(NC(=O)C23CC4CC(CC(C4)C2)C3)s1`?
PRMT1 inh: 9; TCR-CD3 inh: -4; mABHD4 FP: -8; SIAE inh: 18*; HTRA1 inh: -4; SIAE inh conf: 4

How did Nc1[nH]c(C(=O)c2ccc(Br)cc2)c(-c2ccccc2Br)c1C(=O)NCCc1c[nH]c2ccccc12 do in these assays?
PRMT1 inh: 4; TCR-CD3 inh: -5; mABHD4 FP: 11; SIAE inh: 7

How did c1ccc2oc(-c3ccc(Nc4nc(N5CCOCC5)nc(N5CCOCC5)n4)cc3)nc2c1 do in these assays?
PRMT1 inh: -1; TCR-CD3 inh: -6; mABHD4 FP: 4; SIAE inh: 9; HTRA1 inh: -1

What do the screens show for `COc1ccc(C2CC(c3ccccc3)=NN2c2ccc(/C=N/NC(=O)c3ccncc3)cc2)cc1` (stereo unspecified)?
PRMT1 inh: -1; TCR-CD3 inh: 1; mABHD4 FP: 11; SIAE inh: 17*; HTRA1 inh: 4; SIAE inh conf: 7

How did CCN(CC)CCn1c(=N)n(CCOc2ccccc2)c2ccccc21 do in these assays?
PRMT1 inh: -2; TCR-CD3 inh: -6; mABHD4 FP: 7; SIAE inh: -2; HTRA1 inh: 3

What do the screens show for `C=CCNC(=O)c1onc(CSc2ccc(OC)cc2)c1C(=O)O`?
PRMT1 inh: -2; TCR-CD3 inh: 6; mABHD4 FP: 3; SIAE inh: 22*; HTRA1 inh: 5; SIAE inh conf: -4

What do the screens show for `O=C(NC(=S)NCc1ccccc1)c1cccnc1`?
PRMT1 inh: -4; TCR-CD3 inh: 1; mABHD4 FP: 1; SIAE inh: -2; HTRA1 inh: -4

Results for Brc1ccc(-c2csc(Nc3nc(-c4ccc(Br)cc4)cs3)n2)cc1 ?
PRMT1 inh: 3; TCR-CD3 inh: -7; mABHD4 FP: 7; SIAE inh: 42*; HTRA1 inh: -12; SIAE inh conf: 11

What do the screens show for `COCCN(Cc1ccc(C)cc1)C(=O)[C@H]1O[C@@H](n2cnc(C(N)=O)n2)[C@H](O)[C@@H]1O`?
PRMT1 inh: 4; TCR-CD3 inh: -7; mABHD4 FP: -8; SIAE inh: 21*; SIAE inh conf: 20*

What do the screens show for `COc1ccccc1CNC(=O)COC(=O)c1ccc(C)s1`?
PRMT1 inh: 2; TCR-CD3 inh: 5; mABHD4 FP: 4; SIAE inh: 23*; HTRA1 inh: -4; SIAE inh conf: 4

How did COc1cc([N+](=O)[O-])cc(/C=N/NC(=O)C(O)(c2ccccc2)c2ccccc2)c1O do in these assays?
PRMT1 inh: 1; TCR-CD3 inh: -11; mABHD4 FP: 9; SIAE inh: 9; HTRA1 inh: 16

How did O=C(NCc1ccco1)c1noc2c1CCCC2 do in these assays?
PRMT1 inh: 1; TCR-CD3 inh: -1; mABHD4 FP: 4; SIAE inh: 0; HTRA1 inh: -4

How did COC(=O)c1[nH]c2ccc(Cl)cc2c1NC(=O)CN1CCC(C(N)=O)CC1 do in these assays?
PRMT1 inh: -2; TCR-CD3 inh: -2; mABHD4 FP: 5; SIAE inh: 22*; SIAE inh conf: -5

How did CCCCN(C(=O)C1=COCCO1)c1c(N)n(CCC)c(=O)[nH]c1=O do in these assays?
PRMT1 inh: 0; TCR-CD3 inh: 3; mABHD4 FP: 0; SIAE inh: 20*; HTRA1 inh: 8; SIAE inh conf: -6
